Source: PubChem
T cruzi HTS: intracellular Trypanosoma cruzi inhibition | intracellular Trypanosoma cruzi in host cells, plate reader | activity score (inhibition), % at 5.01 µM | 22,000 tested, 4.9% active | AID 651903; in the data active = activity score above about 55%;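 note: parasites and compound incubated about four days before reading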
INS-1E ATP HTS: preserves ATP levels in cytokine-treated INS-1E cells; INS-1E cytokine-induced death, ATP luminescence, 48 h; normalised: neutral wells 0, positive control 100; protection from cytokine-induced ATP loss, % at 10 µM; 20,000 tested, 0.1% active;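 active = mean replicate protection from cytokine-induced ATP loss at least 50% and at least 75% of replicates each reaching 50%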
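Assay system – rat INS-1E insulinoma cell line · Quantity – 8000 cells per well · Buffer or medium – RPMI without phenol red, 5% FBS · Schedule – 48 h co-treatment, 10 min post-lysis read · Technique – luminescent ATP assay (CellTiter-Glo)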
YB-1 expr inh: YB-1 expression inhibition; U2OS, qRT-PCR YB-1 vs CDIP delta delta Cp, 16 h; active compounds read high; zero = DMSO, each unit about twofold; delta delta Cp (YB-1 minus CDIP) (concentration not given with the values); 30,000 tested, 0.37% active; AID 434959;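 active = delta delta Cp rounded down to an integer at or above 3, about 3 SD of DMSO wells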;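 note: higher means less YB-1 transcript or more CDIP transcript relative to DMSO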
Each line names hits and unclear results; the compound was inactive in the other large screens. Only a selection was taken, and hits are over-represented in it overall.

COc1ccc(S(=O)(=O)Nc2ccc3c(c2)CC(=O)N([C@H](C)CO)C[C@@H](C)[C@@H](CN(C)Cc2ccc(Cl)c(Cl)c2)O3)cc1	T cruzi HTS 55
CC1(C)OC(=O)C(=Cc2ccoc2)C(=O)O1	none (no result: T cruzi HTS, INS-1E ATP HTS)
CC(C)NC(=O)Nc1ccc2c(c1)CC(=O)N([C@H](C)CO)C[C@@H](C)[C@H](CN(C)C)O2	none
C[C@H](CO)N1C[C@H](C)[C@H](CN(C)S(=O)(=O)c2cccs2)Oc2c(NC(=O)Nc3ccc(C(F)(F)F)cc3)cccc2C1=O	T cruzi HTS 84
C[C@@H]1CCCCO[C@H](CN(C)C)[C@@H](C)CN([C@H](C)CO)C(=O)c2cc(NC(=O)Cc3ccccc3)ccc2O1	none
Cc1ccc(S(=O)(=O)N(C)C[C@@H]2Oc3ncc(C#Cc4ccc(F)cc4)cc3C(=O)N([C@H](C)CO)C[C@@H]2C)cc1	T cruzi HTS 59 (no result: INS-1E ATP HTS)
Cc1cc2c(c(=O)n1CCCn1ccnc1)C(c1ccccc1)C(C#N)=C(N)O2 (stereo not given)	none (no result: T cruzi HTS, INS-1E ATP HTS)
C[C@H](CO)N1C[C@H](C)[C@H](CN(C)S(=O)(=O)c2ccc(Cl)cc2)Oc2c(NC(=O)Nc3ccccc3)cccc2C1=O	none
COc1ccc(S(=O)(=O)N(C)C[C@@H]2Oc3ccc(NC(=O)CCC(F)(F)F)cc3C(=O)N([C@H](C)CO)C[C@@H]2C)cc1	none (no result: INS-1E ATP HTS)
CNC[C@@H]1Oc2ccc(NS(=O)(=O)c3ccc(Cl)cc3)cc2C(=O)N([C@H](C)CO)C[C@H]1C	none
COc1ccc(/C=C/C(=O)O[C@@H]2[C@@H](O)[C@H](C)O[C@@H](O[C@H]3[C@@H]4C=CO[C@@H](O[C@H]5O[C@@H](CO)[C@H](O)[C@@H](O)[C@@H]5O)[C@@H]4[C@@]4(CO)O[C@@H]34)[C@@H]2OC(C)=O)cc1	none (no result: T cruzi HTS, INS-1E ATP HTS)
C[C@@H]1CN([C@H](C)CO)C(=O)c2cccc(NC(=O)c3ccncc3)c2O[C@H]1CN(C)Cc1ccc2c(c1)OCO2	T cruzi HTS 87
COc1ccc(S(=O)(=O)Nc2cccc3c2O[C@H](CN(C)C(=O)Nc2ccc(F)cc2)[C@@H](C)CN([C@H](C)CO)C3=O)cc1	none
C[C@@H]1CN([C@H](C)CO)C(=O)c2cccc(NC(=O)Nc3ccc(C(F)(F)F)cc3)c2O[C@@H]1CN(C)Cc1ccc(Oc2ccccc2)cc1	T cruzi HTS 79
C[C@@H]1CN([C@H](C)CO)C(=O)Cc2cc(NC(=O)Nc3ccccc3)ccc2O[C@H]1CN(C)Cc1ccc2c(c1)OCO2	none
Cc1ccc(S(=O)(=O)N(C)C[C@H]2Oc3c(NC(=O)c4ccc(-c5nccs5)cc4)cccc3C(=O)N([C@@H](C)CO)C[C@H]2C)cc1	none
C[C@@H]1CN([C@H](C)CO)C(=O)c2cccc(NS(=O)(=O)c3ccc(Cl)cc3)c2O[C@H]1CN(C)CC1CCCCC1	none
Cc1noc(C)c1NC(=O)Nc1ccc2c(c1)C(=O)N([C@@H](C)CO)C[C@H](C)[C@@H](CN(C)S(=O)(=O)c1ccccc1)O2	none
C[C@@H]1CN([C@H](C)CO)C(=O)c2cccc(NC(=O)C3CC3)c2O[C@H]1CN(C)S(C)(=O)=O	none
C[C@H](CO)N1C[C@H](C)[C@H](CN(C)S(=O)(=O)c2ccc(F)cc2)Oc2ncc(C#Cc3ccc(F)cc3)cc2C1=O	T cruzi HTS 66 (no result: INS-1E ATP HTS)
CCOC(=O)c1c(-c2ccccc2)oc2ccc(O)c(CSCC(=O)Nc3ccccc3)c12	YB-1 expr inh 9.6 (no result: T cruzi HTS, INS-1E ATP HTS)
C[C@H](CO)N1C[C@H](C)[C@@H](CN(C)S(=O)(=O)c2ccccc2)Oc2ccc(NC(=O)Nc3ccc(F)cc3)cc2C1=O	none (no result: INS-1E ATP HTS)
CC(C)NC(=O)Nc1ccc2c(c1)CC(=O)N([C@@H](C)CO)C[C@H](C)[C@H](CN(C)S(=O)(=O)c1ccc(F)cc1)O2	none
C[C@@H]1CN([C@H](C)CO)C(=O)c2cc(NC(=O)Nc3ccccc3)ccc2O[C@@H]1CN(C)Cc1ccc(C(=O)Nc2ccccc2N)cc1	none
C[C@H](CO)N1C[C@H](C)[C@H](CN(C)CC2CC2)Oc2c(NC(=O)Nc3ccc(C(F)(F)F)cc3)cccc2C1=O	T cruzi HTS 82.3
C[C@@H]1CN([C@@H](C)CO)C(=O)c2cccc(NC(=O)Nc3ccc4c(c3)OCO4)c2O[C@@H]1CN(C)S(C)(=O)=O	none
COc1ccc(NC(=O)N(C)C[C@H]2OCCCC[C@@H](C)Oc3ccc(NC(=O)CCC(F)(F)F)cc3C(=O)N([C@H](C)CO)C[C@@H]2C)cc1	none
O=C(N/N=C\c1cccc(O)c1O)c1ccccc1O	T cruzi HTS 68
C[C@@H]1CN([C@H](C)CO)C(=O)c2cccc(N(C)C)c2O[C@@H]1CN(C)Cc1ccc(C(=O)Nc2ccccc2N)cc1	none
